Assay results from ChEMBL document CHEMBL3244004, “Potential antitumor agents. 27. Quantitative structure--antileukemic (L1210) activity relationships for the omega-[4-(9-acridinylamino)phenyl]alkanoic acids” (J Med Chem, 1978).
Calls of active or inactive are those of the source. The rule behind the calls is not given here.

What was measured:
[1] = Logarithmic function of the retardation factor value of compound by reverse phase chromatography analysis; format: physicochemical
How it was run: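 Lipophilic-hydrophilic balance read by reversed-phase TLC, using a system described in an earlier report. R_m is calculated as log(1/R_f − 1). Each quoted figure is the mean of at least three determinations.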

Mus musculus = assay: Toxicity in ip dosed C3H/DBA2F1 hybrid mouse allografted with mouse L1210 cells administered for 5 days measured up to 8 days; format: organism-based; conditions: in vivo
How it was run: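 C3H/DBA2 F1 hybrid mice (18.5–22.5 g) bearing ip 10^5 L1210 cells were dosed ip once daily for 5 days, starting 24 h after inoculation, at 0.2 mL per dose. Doses were spaced 0.05 log units apart. Deaths before day 8 were taken as drug toxicity, and the dose lethal to 10% of animals (LD10) was derived.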

L1210 = assay: Antitumor activity against mouse L1210 cells allografted in C3H/DBA2F1 hybrid mouse assessed as maximum increase of host life span administered as ip for 5 days relative to control; format: functional
How it was run: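 Mice (C3H/DBA2 F1 hybrid, 18.5–22.5 g; six per dose level) were inoculated ip with 10^5 L1210 cells. Ip treatment ran once daily on days 1–5, starting 24 h after inoculation, in 0.2 mL per dose. Doses were spaced 0.09 log units apart. ILS = T/C% − 100, significant if above 25%. Significant ILS values were regressed on log dose, and ILSmax was read at the LD10.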

SMILES | Rm [1] | LD10 (Mus musculus) [mg/kg] | ILSmax (L1210) | log(ILSmax) (L1210)
O=C(O)Cc1ccc(Nc2c3ccccc3nc3ccccc23)cc1 | 0.23 | 450 | 22% | 1.34
NC(=O)CCCc1ccc(Nc2c3ccccc3nc3ccccc23)cc1 | 0.09 | 85 | 122% | 2.09
O=C(O)CCCCc1ccc(Nc2c3ccccc3nc3ccccc23)cc1 | 0.64 | 125 | 187% | 2.27
CCc1cccc2c(Nc3ccc(CC(=O)O)cc3)c3ccccc3nc12 | 0.52 | 200 | 200% | 2.3
NC(=O)CCCCCCc1ccc(Nc2c3ccccc3nc3ccccc23)cc1 | 0.58 | 110 | 71% | 1.85
CCS(=O)(=O)Nc1ccc(Nc2c3ccccc3nc3ccccc23)cc1 | 0.25 | 330 | 98% | –
NS(=O)(=O)c1ccc(Nc2c3ccccc3nc3ccccc23)cc1 | -0.57 | > 500 | inactive | –
Cl.O=C(O)CCCc1ccc(Nc2c3ccccc3nc3ccccc23)cc1 | 0.59 | 190 | 213% | 2.33
CS(=O)(=O)O.NC(=O)CCCCCc1ccc(Nc2c3ccccc3nc3ccccc23)cc1 | 0.41 | 125 | 97% | 1.99
Cl.O=C(O)CCCCCCCc1ccc(Nc2c3ccccc3nc3ccccc23)cc1 | 0.82 | 95 | 75% | 1.88
CC(=O)Nc1ccc2c(Nc3ccc(CCCCCC(=O)O)cc3)c3ccccc3nc2c1.Cl | 0.54 | > 500 | inactive | –
CNc1ccc2c(Nc3ccc(NS(C)(=O)=O)cc3OC)c3ccccc3nc2c1.Cl | 0.17 | 1.3 | 94% | 1.97
CCCCCS(=O)(=O)Nc1ccc(Nc2c3ccccc3nc3ccccc23)cc1.Cl | 0.66 | 70 | 55% | –
Cl.O=S(=O)(Cc1ccc(Nc2c3ccccc3nc3ccccc23)cc1)Nc1ccccn1 | -0.04 | 370 | 99% | 2
CS(=O)(=O)O.NC(=O)CCCCCCCCc1ccc(Nc2c3ccccc3nc3ccccc23)cc1 | 0.77 | 60 | 25% | 1.4
CCCCS(=O)(=O)Nc1ccc(Nc2c3ccccc3nc3ccccc23)cc1 | 0.56 | 350 | 66% | –
CC(=O)Nc1ccc2c(Nc3ccc(NS(C)(=O)=O)cc3)c3ccccc3nc2c1 | -0.12 | 19 | 145% | –
Cl.NS(=O)(=O)Cc1ccc(Nc2c3ccccc3nc3ccccc23)cc1 | -0.36 | 62 | 53% | 1.72
CCCCCS(=O)(=O)Nc1ccc(Nc2c3ccccc3nc3cc(NC(C)=O)ccc23)cc1 | 0.59 | 40 | 61% | 1.78
NC(=O)CCc1ccc(Nc2c3ccccc3nc3ccccc23)cc1 | -0.17 | 75 | 84% | 1.92

SMILES | Rm [1] | LD10 (Mus musculus) [mg/kg] | ILSmax (L1210) | log(ILSmax) (L1210)
CCCS(=O)(=O)Nc1ccc(Nc2c3ccccc3nc3ccccc23)cc1 | 0.43 | 350 | 82% | –
CCC(=O)Nc1ccc2c(Nc3ccc(NS(C)(=O)=O)cc3)c3ccccc3nc2c1 | 0.15 | 55 | 119% | 2.08
CS(=O)(=O)Nc1ccc(Nc2c3ccccc3nc3ccccc23)cc1 | 0 | 66 | 131% | –
CCc1cccc2c(Nc3ccc(CCC(=O)O)cc3)c3ccccc3nc12.Cl | 0.66 | 200 | 130% | 2.11
CCCCCCS(=O)(=O)Nc1ccc(Nc2c3ccccc3nc3cc(NC(C)=O)ccc23)cc1 | 0.7 | 21 | 43% | 1.63
CS(=O)(=O)O.NC(=O)CCCCc1ccc(Nc2c3ccccc3nc3ccccc23)cc1 | 0.25 | 110 | 82% | 1.91
Cc1cccc2c(Nc3ccc(CC(=O)O)cc3)c3ccccc3nc12 | 0.3 | 95 | 80% | 1.9
CNc1ccc2c(Nc3ccc(CCCC(=O)O)cc3)c3ccccc3nc2c1.Cl | 0.67 | 400 | 35% | 1.54
CCS(=O)(=O)Nc1ccc(Nc2c3ccccc3nc3cc(NC(C)=O)ccc23)cc1 | 0.1 | 28 | 115% | 2.06
CS(=O)(=O)O.NC(=O)CCCCCCCc1ccc(Nc2c3ccccc3nc3ccccc23)cc1 | 0.68 | 120 | 53% | 1.72
Cl.O=C(O)CCc1ccc(Nc2c3ccccc3nc3ccccc23)cc1 | 0.44 | 125 | 163% | 2.21
NC(=O)c1ccc(Nc2c3ccccc3nc3ccccc23)cc1 | -0.25 | 182 | – | <1.3
Cl.O=C(O)CCCCCc1ccc(Nc2c3ccccc3nc3ccccc23)cc1 | 0.75 | 150 | 200% | 2.3
Cc1cccc2c(Nc3ccc(CCC(=O)O)cc3)c3ccccc3nc12 | 0.46 | 32 | 124% | 2.09
CNc1ccc2c(Nc3ccc(NS(C)(=O)=O)cc3)c3ccccc3nc2c1.Cl | -0.01 | 7 | 103% | 2.01
O=C(O)c1ccc(Nc2c3ccccc3nc3ccccc23)cc1 | 0.27 | 72 | 130% | 2.11
O=C(O)CCCCCCc1ccc(Nc2c3ccccc3nc3ccccc23)cc1 | 0.79 | 90 | 74% | 1.87
CC(=O)Nc1ccc2c(=Nc3ccc(CCC(=O)O)cc3)c3ccccc3[nH]c2c1.Cl | 0.27 | 145 | – | <1.3
CCCCS(=O)(=O)Nc1ccc(Nc2c3ccccc3nc3cc(NC(C)=O)ccc23)cc1 | 0.46 | 39 | 84% | 1.92
CS(=O)(=O)O.NC(=O)Cc1ccc(Nc2c3ccccc3nc3ccccc23)cc1 | -0.33 | 55 | 64% | 1.81
